Data on five compounds can be found in ChEMBL document CHEMBL1649340, “Sesquiterpene coumarins from Ferula gumosa” (J Nat Prod, 2010).

The source made the active and inactive calls. No cut-off for these calls is given here.

Holding throughout (type): functional, cell-based
In one experiment the test system is M14. As to the kind of experiment: Cytotoxicity against human M14 cells after 48 hrs by MTT assay. The procedure, abridged:
(§1)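 Adherent lines from ATCC, grown in DMEM with 2 mM L-glutamine, 10% heat-inactivated FBS and 1% pen/strep, used for up to 10 passages. 3 × 10^3 cells were seeded per well and left overnight at 37 °C in 5% CO2. Serial dilutions (1-50 µM) were added for 48 h. MTT (5 mg/mL stock) was added for 3 h, then solubilised in 50% DMF/20% SDS at pH 4.5. OD was read at 620 nm, with viability given as % of 0.1% DMSO controls.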

For the next experiment, the system named is SAOS-2. The experiment in a line: Cytotoxicity against human Saos2 cells after 48 hrs by MTT assay. The procedure, abridged: as §1
Another experiment has as its system U-937. The experiment in a line: Cytotoxicity against human U937 cells after 48 hrs by MTT assay. The procedure, abridged: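 U937 cells were grown in RPMI with 2 mM L-glutamine, 10% FBS and 1% pen/strep, for no more than 10 passages. 3 × 10^3 cells per well were plated and incubated overnight at 37 °C in 5% CO2, then exposed to serial dilutions (1-50 µM) for 48 h. MTT (5 mg/mL stock) was added for 3 h, followed by lysis in 50% DMF/20% SDS at pH 4.5. OD was read at 620 nm, and viability was expressed against 0.1% DMSO controls.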
On the technique in general: Tetrazolium dyes change colour on reduction, which living cells bring about.

The subject of the next experiment is T98G. As to the kind of experiment: Cytotoxicity against human T98G cells after 48 hrs by MTT assay. The procedure, abridged:
as §1

A further experiment deals with FRO. The experiment in a line: (§2) Cytotoxicity against human FRO cells after 48 hrs by MTT assay. The procedure, abridged: as §1
In a further experiment the test system is MCF7. The experiment in a line: Cytotoxicity against human MCF7 cells after 48 hrs by MTT assay. The procedure, abridged: as §1
Another experiment relates to A549. As to the kind of experiment: Cytotoxicity against human A549 cells after 48 hrs by MTT assay. The procedure, abridged: as §1
Experiment [1] can be described thus: as §2. The procedure, abridged: as §1

For the compound `C=C1C[C@@H](O[C@@H]2O[C@H](CO[C@@H]3OC[C@](O)(CO)[C@H]3O)[C@@H](O)[C@H](O)[C@H]2O)[C@@H]2C(C)(C)[C@H](O)CC[C@@]2(C)[C@@H]1COc1ccc2ccc(=O)oc2c1`, the outcome with M14, with SAOS-2, in the experiment on U-937, with T98G, with FRO and in the experiment on MCF7 was inactive. For the same compound, in the experiment on A549, the result was inactive.
For `C=C1C[C@@H](O[C@@H]2O[C@H](CO)[C@@H](O)[C@H](O)[C@H]2O)[C@@H]2C(C)(C)[C@@H](O)CC[C@@]2(C)[C@@H]1COc1ccc2ccc(=O)oc2c1`, the outcome in the experiment on M14, in the experiment with SAOS-2, in the experiment on U-937, with T98G, in the experiment with FRO and with MCF7 was inactive. Further, the result in the experiment with A549 was inactive.
Take `C=C1C[C@@H](O[C@@H]2O[C@H](CO)[C@@H](O)[C@H](O)[C@H]2O)[C@@H]2C(C)(C)[C@H](O)CC[C@@]2(C)[C@@H]1COc1ccc2ccc(=O)oc2c1`: the result in the experiment with M14, in the experiment on SAOS-2, in the experiment with U-937, with T98G, in the experiment on FRO and in the experiment with MCF7 was inactive. Moreover, the result in the experiment on A549 was inactive.
For the compound `CC1(C)[C@H](O)CC[C@]2(C)[C@@H]1C=C[C@](C)(O)[C@H]2COc1ccc2ccc(=O)oc2c1`, the result with M14, with SAOS-2, in the experiment on U-937, in the experiment with T98G, in the experiment on FRO and in the experiment on MCF7 was inactive. The outcome with A549 was inactive.
As a reminder, the IC50 is the concentration at which inhibition is half-maximal. Low readings indicate higher potency, high ones lower potency. For `CC1=CC[C@@H]2C(C)(C)[C@H](O)CC[C@@]2(C)[C@@H]1COc1ccc2ccc(=O)oc2c1` [FESELOL], the IC50 with M14 (M14, 48 h) is more than 10 µM; in the experiment with SAOS-2 (SAOS-2, 48 h), more than 10 µM; with U-937 (U-937, 48 h) it was 8 µM; in the experiment with T98G, more than 10 µM; in experiment [1] it was more than 10 µM; with MCF7 (MCF7, 48 h) it was more than 10 µM. Further, the IC50 in the experiment on A549 (A549, 48 h) was more than 10 µM.
